Data as given in ChEMBL document CHEMBL3745620, “Design and Synthesis of DiselenoBisBenzamides (DISeBAs) as Nucleocapsid Protein 7 (NCp7) Inhibitors with anti-HIV Activity” (J Med Chem, 2015).
Active and inactive are the calls of the source. The calls are words filed in the database; no cut-off is given here.

What was measured:
[1] = test system: Human immunodeficiency virus 1; test: Antiviral activity against HIV1 3B infected in human CEM cells assessed as protection against virus-induced cytopathic effect by XTT assay; type: functional, organism-based; settings: Human immunodeficiency virus 1, 3B, CCRF-CEM
[2] = Cytotoxicity against human CEM cells by XTT assay; type: cell-based, CCRF-CEM
[3] = Selectivity index, ratio of CC50 for human CEM cells to EC50 for HIV1 3B; type: toxicity, cell-based, CCRF-CEM
[4] = test system: Human immunodeficiency virus 1; test: Antiviral activity against HIV1 3B infected in human MT4 cells assessed as protection against virus-induced cytopathic effect after 5 days by MTT assay; type: functional, organism-based; settings: Human immunodeficiency virus 1, 3B, MT4, 120 h
Method in brief: (§1)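 MT-4 cells in RPMI 1640 with 10% heat-inactivated FCS, resuspended at 6 x 10^5 cells/ml. Compounds added at start in serial 5-fold dilutions, triplicate wells, to mock- and virus-infected cells (100-300 CCID50 per well). After 5 days, viability by MTT reduction (OD540). […] Mean ± SD, at least two experiments.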

[5] = test system: Human immunodeficiency virus 2; test: Antiviral activity against HIV2 ROD infected in human MT4 cells assessed as protection against virus-induced cytopathic effect after 5 days by MTT assay; type: functional, organism-based; settings: Human immunodeficiency virus 2, ISOLATE ROD, MT4, 120 h; method in brief: as §1
[6] = Cytotoxicity against human MT4 cells assessed as cell viability after 5 days by MTT assay; type: cell-based
Method in brief: (§2)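 Compounds added at start in serial 5-fold dilutions, triplicate wells, to mock- and virus-infected cells (100-300 CCID50 per well). After 5 days, viability by MTT reduction (OD540). Mean ± SD, at least two experiments.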

[7] = Selectivity index, ratio of CC50 for human MT4 cells to EC50 for HIV1 3B; type: toxicity, cell-based; settings: read-out: Ratio CC50/EC50; method in brief: as §2
[8] = Selectivity index, ratio of CC50 for human MT4 cells to EC50 for HIV-2 ROD; type: toxicity, cell-based; settings: read-out: Ratio CC50/EC50; method in brief: as §2
[9] = test system: Human immunodeficiency virus 1; test: Antiviral activity against HIV1 3B infected in human MT4 cells assessed as inhibition of viral replication by measuring p24 Ag production at 2 ug/ml measured at 31 hrs post infection by ELISA; type: functional, organism-based
Method in brief: (§3)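 MT-4 cells infected with HIV-1 IIIB at m.o.i. 0.5, 1 h adsorption, then seeded at 45,000 cells/well at 37°C. Compound added at times from 0 to 25 h post-infection. Read-out was p24 in supernatant by ELISA at 31 h post-infection.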

[10] = test system: Human immunodeficiency virus 1; test: Antiviral activity against HIV1 3B infected in human MT4 cells assessed as inhibition of viral replication by measuring p24 Ag production at 50 ug/ml measured at 31 hrs post infection by ELISA; type: functional, organism-based; method in brief: as §3
HuT78 = test: Inhibition of NCp7 of HIV1 3B persistently infected in HUT78 cells assessed as accumulation of unprocessed Gag polyprotein after 43 hrs by Western blot analysis; type: cell-based; settings: Human immunodeficiency virus 1
Method in brief: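 Washed HuT-78(IIIB) cells (2x10^5 in 1 ml) treated with compound for 43 h at 37°C. Virions pelleted from clarified supernatant (36,670 g, 2 h, 4°C), lysed, run on SDS-PAGE and transferred to PVDF. Blot probed with mouse anti-p24 (1:5000), then HRP anti-mouse (1:2500), with chemiluminescent detection.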

[11] = test system: Human immunodeficiency virus 1; test: Antiviral activity against HIV1 3B persistently infected in HUT78 cells assessed as reduction of p24 production after 43 hrs by ELISA; type: functional, organism-based; settings: Human immunodeficiency virus 1, 3B, HuT78, 43 h
Method in brief: (§4)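 Chronically HIV-1 IIIB-infected HuT-78 cells washed four times in PBS to remove free virions and seeded at 2 × 10^5 cells/well with 7 serial 5-fold compound dilutions for 43 h at 37°C. Supernatant p24 measured by ELISA. Cytotoxicity was run in parallel by MTT plus microscopy. SI = CC50/EC50. Mean ± SD, ≥2 experiments.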

[12] = Cytotoxicity against human HUT78 cells assessed as reduction in cell viability after 5 days by MTT assay; type: cell-based
[13] = Selectivity index, ratio of CC50 for human HUT78 cells to EC50 for HIV1 3B; type: toxicity, cell-based; settings: read-out: Ratio CC50/EC50; method in brief: as §4
[14] = test system: Human immunodeficiency virus 1; test: Virucidal activity against HIV1 3B infected in human MT4 cells assessed as reduction of virus infectivity at 125 ug/ml after 1 hr by MTT assay; type: functional, organism-based
Method in brief: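 HIV-1 IIIB stock incubated with compound in 100 µl RPMI-1640/10% FCS for 1 h at 37°C, then diluted 4000-fold. Residual infectivity titrated on MT-4 cells, with CCID50 calculated by the Reed and Muench method.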

[15] = test system: Human immunodeficiency virus 1; test: Antiviral activity against NNRTI-resistant HIV1 RES056 harboring reverse transcriptase K103N/181C double mutant infected in human MT4 cells; type: functional, organism-based; settings: Human immunodeficiency virus 1, RES056, MT4
Method in brief: (§5)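 MT-4 cells in RPMI 1640 with 10% heat-inactivated FCS were infected at the start of the experiment, with compound added across serial 5-fold dilutions in triplicate wells. Cells were seeded at 6 x 10^5 cells/ml. After 5 days, protection against virus-induced cytopathic effect was read by MTT reduction at OD540. […] Values are means ± SD of at least two experiments.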

[16] = test system: Human immunodeficiency virus 1; test: Antiviral activity against ritonavir-resistant HIV1 3B/RIT infected in human MT4 cells; type: functional, organism-based; settings: Human immunodeficiency virus 1, 3B/RIT; method in brief: as §5
[17] = test system: Human immunodeficiency virus 1; test: Antiviral activity against NRTI/NNRTI-resistant HIV1 L6 harboring reverse transcriptase V75I/F77L/K103N/F116Y/Q151M/M184V mutant infected in human MT4 cells; type: functional, organism-based; settings: Human immunodeficiency virus 1, L6, MT4; method in brief: as §5
[18] = test system: Human immunodeficiency virus 1; test: Antiviral activity against ritonavir-resistant HIV1 B12 harboring […] L10I/I15V/I54V/L63P/V82A/I85V mutant infected in human MT4 cells; type: functional, organism-based; settings: Human immunodeficiency virus 1, B12, MT4; method in brief: as §5
[19] = test system: Human immunodeficiency virus 1; test: Antiviral activity against AZT-resistant HIV1 ADP/141 harboring reverse transcriptase D67N/K70R/T215F/K219Q mutant infected in human MT4 cells; type: functional, organism-based; settings: Human immunodeficiency virus 1, ADP/141, MT4; method in brief: as §5
[20] = Antiviral activity against nevirapine-resistant SIV mac251 infected in human MT4 cells; type: functional, cell-based; settings: Simian immunodeficiency virus; method in brief: as §5
[21] = Selectivity index, ratio of CC50 for human MT4 cells to EC50 for NNRTI-resistant HIV1 RES056 harboring reverse transcriptase K103N/181C double mutant; type: toxicity, cell-based; settings: read-out: Ratio CC50/EC50
Method in brief: (§6)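 Uninfected and infected MT-4 cells were run in parallel in triplicate over serial 5-fold compound dilutions for 5 days, and viability was read by MTT at OD540. […] SI = CC50/EC50, from means of at least two experiments.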

[22] = Selectivity index, ratio of CC50 for human MT4 cells to EC50 for NRTI/NNRTI-resistant HIV1 L6 harboring reverse transcriptase V75I/F77L/K103N/F116Y/Q151M/M184V mutant; type: toxicity, cell-based; settings: read-out: Ratio CC50/EC50; method in brief: as §6
[23] = Selectivity index, ratio of CC50 for human MT4 cells to EC50 for ritonavir-resistant HIV1 3B/RIT; type: toxicity, cell-based; settings: read-out: Ratio CC50/EC50; method in brief: as §6
[24] = Selectivity index, ratio of CC50 for human MT4 cells to EC50 for ritonavir-resistant HIV1 B12 harboring […] L10I/I15V/I54V/L63P/V82A/I85V mutant; type: toxicity, cell-based; settings: read-out: Ratio CC50/EC50; method in brief: as §6
[25] = Selectivity index, ratio of CC50 for human MT4 cells to EC50 for AZT-resistant HIV1 ADP/141 harboring reverse transcriptase D67N/K70R/T215F/K219Q mutant; type: toxicity, cell-based; settings: read-out: Ratio CC50/EC50; method in brief: as §6
[26] = Selectivity index, ratio of CC50 for human MT4 cells to EC50 for nevirapine-resitant SIV Mac251
[27] = test system: Human immunodeficiency virus 1; test: Virucidal activity against HIV1 3B infected in MT4 cells assessed as reduction of virus infectivity at 125 ug/ml after 1 hr by MTT assay
[28] = test system: Human immunodeficiency virus 1; test: Antiviral activity against HIV1 3B infected in human MT4 cells assessed as inhibition of viral replication by measuring p24 Ag production at 60 ug/ml measured at 31 hrs post infection by ELISA; type: functional, organism-based; method in brief: as §3
[29] = test system: Human immunodeficiency virus 1; test: Antiviral activity against HIV1 3B infected in human MT4 cells assessed as inhibition of viral replication by measuring p24 Ag production at 90 ug/ml measured at 31 hrs post infection by ELISA; type: functional, organism-based; method in brief: as §3

Structure (SMILES)	EC50 [4]	EC50 [5]	CC50 at 120 h [6]	selectivity ratio [7]	selectivity ratio [8]	inhibition [9]	inhibition (HuT78)	EC50 [11]	CC50 at 120 h [12]	selectivity ratio [13]	EC50 [15]	EC50 [16]	EC50 [17]	EC50 [18]	EC50 [19]	EC50 [20]	selectivity ratio [21]	selectivity ratio [22]	selectivity ratio [23]	selectivity ratio [24]	other results
CC[C@H](C)[C@H](NC(=O)c1ccccc1SSc1ccccc1C(=O)N[C@H](C(=O)O)[C@@H](C)CC)C(=O)O																					EC50 [1]: 9 µM; CC50 [2]: > 120 µM; selectivity ratio [3]: > 13.3
O=C(O)CNC(=O)c1ccccc1[Se][Se]c1ccccc1C(=O)NCC(=O)O	3.15 µM	3.5 µM	117 µM	37	34	Active	Dose-dependent effect	14.1 µM	108 µM	7.8	3.51 µM	3.3 µM	3.44 µM	6.43 µM	4.51 µM	2.21 µM	33	34	36	18	inhibition [10]: Active; Activity [14]: Active; selectivity ratio [25]: 26; Ratio CC50/EC50 [26]: 52; Activity [27]: Active
O=C(O)CC[C@H](NC(=O)c1ccccc1[Se][Se]c1ccccc1C(=O)N[C@@H](CCC(=O)O)C(=O)O)C(=O)O	3.31 µM	3.18 µM	107 µM	32	34	Active	Dose-dependent effect	15.5 µM	100 µM	6.5	3.61 µM	5.42 µM	6.59 µM	14.5 µM	2.8 µM	1.7 µM	29	16	20	8	inhibition [28]: Active; Activity [14]: Active; selectivity ratio [25]: 38; Ratio CC50/EC50 [26]: 63; Activity [27]: Active
CC[C@H](C)[C@H](NC(=O)c1ccccc1[Se][Se]c1ccccc1C(=O)N[C@H](C(=O)O)[C@@H](C)CC)C(=O)O	13.8 µM	13.1 µM	164 µM	12	13	Active	Dose-dependent effect	73.2 µM	> 162 µM	> 2.2	28 µM	25.8 µM	25.9 µM	27.7 µM	14.7 µM	17.4 µM	6	6	6	6	inhibition [29]: Active; selectivity ratio [25]: 11; Ratio CC50/EC50 [26]: 9
